In ChEMBL document CHEMBL1138430, “Novel tetrahydroisoquinolines are histamine H3 antagonists and serotonin reuptake inhibitors” (Bioorg Med Chem Lett, 2007):
Active and inactive are the calls of the source. The calls are words filed in the database; no cut-off is given here.

Legend:
[1] = Bioavailability in po dosed rat; type: ADME, organism-based; details: in vivo
[2] = target: T1, Cholecystokinin receptor type A (Homo sapiens) (UniProt P32238); experiment: Binding affinity at CCKA receptor at 1 uM
T1 sequence (whole entry): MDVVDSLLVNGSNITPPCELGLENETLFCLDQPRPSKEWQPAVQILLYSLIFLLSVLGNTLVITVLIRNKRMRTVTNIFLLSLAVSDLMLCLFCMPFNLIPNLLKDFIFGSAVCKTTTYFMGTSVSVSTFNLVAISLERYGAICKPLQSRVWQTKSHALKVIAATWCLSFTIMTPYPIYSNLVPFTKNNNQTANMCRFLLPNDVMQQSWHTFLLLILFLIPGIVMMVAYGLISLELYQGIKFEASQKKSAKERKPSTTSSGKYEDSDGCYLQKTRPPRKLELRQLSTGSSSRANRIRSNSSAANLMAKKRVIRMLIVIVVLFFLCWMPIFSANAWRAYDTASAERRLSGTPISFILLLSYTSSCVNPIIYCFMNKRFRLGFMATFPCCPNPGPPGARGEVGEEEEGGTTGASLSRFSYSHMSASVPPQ

[3] = target: Sodium-dependent noradrenaline transporter (Homo sapiens, UniProt P23975); experiment: Inhibition of [3H]nisoxetine uptake in human NET expressed in MDCK cells; type: cell-based
Rattus norvegicus [4] = experiment: Ex vivo receptor occupancy at histamine H3 receptor in rat at 0.3 mg/kg, sc; type: functional; details: route subcutaneous
How it was run: (§1)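 Ex vivo receptor occupancy was measured in rat brain at SERT and at the H3 receptor after a single subcutaneous dose. Brain drug concentrations were determined alongside occupancy.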

[5] = Plasma clearance in po and iv dosed rat; type: ADME, organism-based
[6] = target: Sodium-dependent dopamine transporter (Homo sapiens, UniProt Q01959); experiment: Inhibition of [3H]WIN-uptake in human DAT expressed in CHO cells; type: cell-based
How it was run: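 Human DAT expressed in CHO cells; membranes were incubated on ice for 2 h with 10.9 nM [3H]-WIN 35,428, then harvested by rapid filtration. Nonspecific binding was defined with GBR-12909. Ki values are means of at least three experiments run in triplicate, with SEM.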

[7] = Volume of distribution at steady state in po and iv dosed rat; type: ADME, organism-based; details: in vivo, read-out: Vdss
[8] = Half life in po and iv dosed rat; type: ADME, organism-based; details: in vivo
[9] = tested on: Voltage-gated calcium channel; experiment: Binding affinity for calcium channel at 1 uM; type: protein-complex assay; details: human
[10] = target: 5-hydroxytryptamine receptor 6 (Homo sapiens) (UniProt P50406); experiment: Binding affinity at 5HT6 receptor at 1 uM
[11] = target: Vasopressin V1a receptor (Homo sapiens) (UniProt P37288); experiment: Binding affinity at vasopressin V1a receptor at 1 uM
Brain = experiment: Drug level in rat brain at 0.3 mg/kg, sc; type: ADME, organism-based; set-up: dose 0.3 mg/kg, route subcutaneous; details: in vivo, read-out: Drug uptake
Rattus norvegicus [12] = experiment: Ex vivo receptor occupancy at SERT in rat at 0.3 mg/kg, sc; type: functional; details: route subcutaneous; how it was run: as §1
[13] = target: T2, Adenosine receptor A3 (Homo sapiens) (UniProt P0DMS8); experiment: Binding affinity at adenosine A3 receptor at 1 uM
T2 sequence (whole entry): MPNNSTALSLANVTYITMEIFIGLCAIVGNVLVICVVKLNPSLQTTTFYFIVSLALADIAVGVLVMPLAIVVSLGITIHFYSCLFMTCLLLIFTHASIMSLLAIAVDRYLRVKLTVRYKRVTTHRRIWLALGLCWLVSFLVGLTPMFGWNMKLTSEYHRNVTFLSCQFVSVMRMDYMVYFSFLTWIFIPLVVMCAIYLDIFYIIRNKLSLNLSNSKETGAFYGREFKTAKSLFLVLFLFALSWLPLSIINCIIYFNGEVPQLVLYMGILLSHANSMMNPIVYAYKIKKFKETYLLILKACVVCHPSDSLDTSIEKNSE

Histamine H3 receptor [14] = target: T3, Histamine H3 receptor (Homo sapiens, UniProt Q9Y5N1); experiment: Antagonist activity at human histamine H3 receptor; type: functional; details: read-out: pA2 (converted)
Histamine H3 receptor [15] = target: T3, Histamine H3 receptor; experiment: Binding affinity at human histamine H3 receptor
[16] = target: Neurotensin receptor type 1 (Homo sapiens) (UniProt P30989); experiment: Binding affinity at NT1 receptor at 1 uM
[17] = tested on: Voltage-gated potassium channel; experiment: Binding affinity for potassium channel at 1 uM; type: protein assay; details: human
[18] = Cmax in rat brain at 10 mg/kg, po; type: ADME, organism-based; set-up: dose 10 mg/kg, route oral

Vasopressin V1a receptor (Homo sapiens), sequence (P37288 whole entry, looked up): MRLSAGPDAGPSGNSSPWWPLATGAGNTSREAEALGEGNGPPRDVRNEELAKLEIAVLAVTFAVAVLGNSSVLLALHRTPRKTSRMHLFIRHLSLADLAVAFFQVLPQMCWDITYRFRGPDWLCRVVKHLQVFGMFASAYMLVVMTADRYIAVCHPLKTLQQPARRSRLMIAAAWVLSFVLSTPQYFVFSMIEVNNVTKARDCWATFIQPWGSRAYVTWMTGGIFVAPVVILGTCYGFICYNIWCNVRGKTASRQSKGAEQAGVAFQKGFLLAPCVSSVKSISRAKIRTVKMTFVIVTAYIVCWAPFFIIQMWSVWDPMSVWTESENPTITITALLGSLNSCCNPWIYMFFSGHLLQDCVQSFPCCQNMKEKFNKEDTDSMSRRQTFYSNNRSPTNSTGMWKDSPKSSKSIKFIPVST
5-hydroxytryptamine receptor 6 (Homo sapiens), sequence (P50406 whole entry): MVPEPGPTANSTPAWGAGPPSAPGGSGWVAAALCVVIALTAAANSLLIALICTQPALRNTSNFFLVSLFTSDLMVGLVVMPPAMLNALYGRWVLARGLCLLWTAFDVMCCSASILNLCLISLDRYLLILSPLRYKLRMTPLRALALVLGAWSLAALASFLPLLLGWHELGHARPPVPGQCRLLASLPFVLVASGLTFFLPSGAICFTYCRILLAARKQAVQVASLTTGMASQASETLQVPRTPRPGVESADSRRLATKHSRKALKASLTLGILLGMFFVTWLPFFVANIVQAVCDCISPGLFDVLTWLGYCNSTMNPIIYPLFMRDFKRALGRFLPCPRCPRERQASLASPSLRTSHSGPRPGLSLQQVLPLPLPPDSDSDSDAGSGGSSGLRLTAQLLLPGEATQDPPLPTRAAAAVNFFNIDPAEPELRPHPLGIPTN
Neurotensin receptor type 1 (Homo sapiens), sequence (P30989 whole entry): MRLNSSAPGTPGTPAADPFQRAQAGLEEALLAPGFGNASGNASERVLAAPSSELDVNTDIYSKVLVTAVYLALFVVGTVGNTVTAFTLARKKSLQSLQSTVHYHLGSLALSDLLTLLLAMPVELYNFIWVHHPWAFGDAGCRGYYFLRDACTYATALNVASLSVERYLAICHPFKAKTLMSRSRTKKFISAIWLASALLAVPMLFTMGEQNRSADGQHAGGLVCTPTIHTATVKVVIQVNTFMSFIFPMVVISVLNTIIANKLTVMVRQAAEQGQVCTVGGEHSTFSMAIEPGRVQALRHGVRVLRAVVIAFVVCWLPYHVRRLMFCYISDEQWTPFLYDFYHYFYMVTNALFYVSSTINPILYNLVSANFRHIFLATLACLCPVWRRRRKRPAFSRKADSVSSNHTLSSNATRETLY
T3 sequence (Q9Y5N1 whole entry): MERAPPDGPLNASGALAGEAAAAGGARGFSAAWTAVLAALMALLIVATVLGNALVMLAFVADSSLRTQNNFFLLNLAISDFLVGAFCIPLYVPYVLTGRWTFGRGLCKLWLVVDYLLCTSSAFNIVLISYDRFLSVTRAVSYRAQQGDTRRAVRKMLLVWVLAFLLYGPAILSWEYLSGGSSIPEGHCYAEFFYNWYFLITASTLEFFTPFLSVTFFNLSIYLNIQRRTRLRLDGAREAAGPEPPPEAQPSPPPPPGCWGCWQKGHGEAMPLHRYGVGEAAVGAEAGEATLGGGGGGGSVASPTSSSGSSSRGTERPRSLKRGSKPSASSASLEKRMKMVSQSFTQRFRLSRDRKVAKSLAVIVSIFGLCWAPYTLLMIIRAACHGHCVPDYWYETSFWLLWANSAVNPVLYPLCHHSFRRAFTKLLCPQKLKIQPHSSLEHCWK
Sodium-dependent dopamine transporter, sequence (Q01959 whole entry): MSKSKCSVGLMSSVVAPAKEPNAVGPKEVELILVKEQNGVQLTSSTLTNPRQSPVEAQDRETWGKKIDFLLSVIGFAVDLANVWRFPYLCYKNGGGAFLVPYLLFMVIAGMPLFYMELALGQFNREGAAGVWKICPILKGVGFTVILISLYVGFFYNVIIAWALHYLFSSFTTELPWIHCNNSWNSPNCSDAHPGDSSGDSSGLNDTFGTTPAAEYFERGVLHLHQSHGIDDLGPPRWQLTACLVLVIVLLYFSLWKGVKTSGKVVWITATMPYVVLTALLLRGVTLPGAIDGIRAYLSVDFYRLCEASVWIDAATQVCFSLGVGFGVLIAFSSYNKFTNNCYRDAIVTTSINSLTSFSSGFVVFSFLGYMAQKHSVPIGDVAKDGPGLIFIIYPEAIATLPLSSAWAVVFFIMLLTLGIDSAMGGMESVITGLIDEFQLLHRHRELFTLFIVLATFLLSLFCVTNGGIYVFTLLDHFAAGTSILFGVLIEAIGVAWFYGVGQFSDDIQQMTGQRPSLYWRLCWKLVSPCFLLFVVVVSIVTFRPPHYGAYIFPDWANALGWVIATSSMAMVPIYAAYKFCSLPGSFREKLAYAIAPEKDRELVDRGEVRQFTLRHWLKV
Sodium-dependent noradrenaline transporter, sequence (P23975 whole entry): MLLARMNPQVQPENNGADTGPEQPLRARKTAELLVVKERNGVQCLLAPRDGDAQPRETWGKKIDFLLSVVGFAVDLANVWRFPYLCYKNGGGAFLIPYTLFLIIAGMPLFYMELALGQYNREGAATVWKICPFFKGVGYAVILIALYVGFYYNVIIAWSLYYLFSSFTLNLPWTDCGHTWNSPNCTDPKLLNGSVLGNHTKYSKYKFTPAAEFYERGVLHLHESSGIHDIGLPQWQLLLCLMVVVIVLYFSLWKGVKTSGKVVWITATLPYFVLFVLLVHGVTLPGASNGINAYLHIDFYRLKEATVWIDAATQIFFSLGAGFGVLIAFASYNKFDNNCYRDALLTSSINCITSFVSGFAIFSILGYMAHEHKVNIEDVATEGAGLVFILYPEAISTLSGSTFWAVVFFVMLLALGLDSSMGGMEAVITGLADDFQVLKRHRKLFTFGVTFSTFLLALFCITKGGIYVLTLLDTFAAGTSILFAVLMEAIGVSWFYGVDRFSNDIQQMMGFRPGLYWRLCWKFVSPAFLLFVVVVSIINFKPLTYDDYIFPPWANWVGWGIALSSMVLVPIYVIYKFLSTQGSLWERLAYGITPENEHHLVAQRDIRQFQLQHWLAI

Row | SMILES | bioavailability [1] | Activity [2] | Ki [3] | Activity (Rattus norvegicus [4]) | clearance [5] | Ki [6] | Vd [7] | half-life [8] | Activity [9] | Activity [10] | Activity [11] | concentration (Brain) | Activity (Rattus norvegicus [12]) | Activity [13] | Kb (Histamine H3 receptor [14]) | Ki (Histamine H3 receptor [15]) | Activity [16] | Activity [17] | Cmax [18]
1 | COc1ccc([C@@H]2CN(C)Cc3cc(OCCCN4CCOC[C@@H]4C)ccc32)cc1 | 5% | inactive | 121 nM | 100% | 18.1 mL/min/kg | 102 nM | 6.8 L/kg | 9 h | Not Active | inactive | inactive | 880 nM | 100% | inactive | 0.891 nM | 5.6 nM | inactive | Not Active | –
2 | CSc1ccc(C2CN(C)Cc3cc(OCCCN4CCOCC4)ccc32)cc1 (racemic) | 38% | inactive | 106 nM | 100% | 14 mL/min/kg | 29 nM | 5.1 L/kg | 6.6 h | Not Active | inactive | inactive | 670 nM | 100% | inactive | – | – | inactive | Not Active | 9600 nM
3 | CSc1ccc(C2CN(C)Cc3cc(OCCCN4CCC(F)CC4)ccc32)cc1 (racemic) | – | inactive | – | – | – | – | – | – | – | inactive | inactive | – | – | inactive | – | – | inactive | – | –
